From ChEMBL document CHEMBL1122491, “Synthesis and biological activity of 5-(trifluoromethyl)- and 5-(pentafluoroethyl)pyrimidine nucleoside analogues” (J Med Chem, 1983)

Assays:
[1] = system: Human alphaherpesvirus 1; assay: In vitro percent inhibition of replication of HSV-1 cells at 100 uM concentration; format: functional; conditions: Human alphaherpesvirus 1, HSV-1
Outline: (§1)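 Confluent Vero monolayers in Dulbecco's medium + 10% fetal calf serum were infected with HSV-1 strain CL-101 at MOI 10. After 1 h adsorption at 37 °C, the inoculum was removed and the cells washed with PBS. Compound in serum-containing medium was added for 40 h at 37 °C. Virus released by one freeze-thaw was titred by plaque assay on Vero cells. Percent inhibition was pfu relative to drug-free cultures. ED50 came from dose-response curves of at least two independent experiments.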

[2] = system: Human alphaherpesvirus 1; assay: Concentration required to inhibit replication of HSV-1 cell by 50%; format: functional; conditions: Human alphaherpesvirus 1, HSV-1; read-out: ED50 (the source's name); outline: as §1
[3] = system: L1210; assay: In vitro percent inhibition of replication of L1210 cells at 100 uM concentration; format: functional; conditions: Mus musculus
Outline: (§2)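 Mouse L1210 and S-180 suspension cultures were kept in Fischer's medium + 10% horse serum at 37 °C, 5% CO2. Exponentially growing cells at 2 × 10⁴ cells/mL were given compound. The increase in cell number versus drug-free control was counted after 24, 48 and 72 h. ED50 came from dose-response curves of at least two independent experiments.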

[4] = In vitro percent inhibition of replication of S-180 cells at 100 uM concentration; format: functional; conditions: Mus musculus; outline: as §2
[5] = system: Human alphaherpesvirus 1; assay: In vitro percent inhibition of replication of HSV-1 cells at 20 uM concentration; format: functional; conditions: Human alphaherpesvirus 1, HSV-1; outline: as §1
[6] = system: Human alphaherpesvirus 1; assay: In vitro percent inhibition of replication of HSV-1 cells at 40 uM concentration; format: functional; conditions: Human alphaherpesvirus 1, HSV-1; outline: as §1
[7] = system: Human alphaherpesvirus 1; assay: In vitro percent inhibition of replication of HSV-1 cells at 80 uM concentration; format: functional; conditions: Human alphaherpesvirus 1, HSV-1; outline: as §1
[8] = system: L1210; assay: Concentration required to inhibit replication of L1210 cell by 50%; format: functional; conditions: Mus musculus, read-out: ED50 (the source's name); outline: as §2
[9] = system: L1210; assay: In vitro percent inhibition of replication of L1210 cells at 25 uM concentration; format: functional; conditions: Mus musculus; outline: as §2
[10] = system: L1210; assay: In vitro percent inhibition of replication of L1210 cells at 50 uM concentration; format: functional; conditions: Mus musculus; outline: as §2
[11] = Concentration required to inhibit replication of S-180 cell by 50%; format: functional; conditions: Mus musculus, read-out: ED50 (the source's name); outline: as §2
[12] = In vitro percent inhibition of replication of S-180 cells at 25 uM concentration; format: functional; conditions: Mus musculus; outline: as §2
[13] = In vitro percent inhibition of replication of S-180 cells at 50 uM concentration; format: functional; conditions: Mus musculus; outline: as §2
[14] = system: Vero; assay: Concentration required to inhibit replication of vero cell by 50%; format: functional; conditions: Chlorocebus sabaeus, read-out: ED50 (the source's name)
Outline: (§3)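 Uninfected Vero cells were seeded at 0.1 confluency in Dulbecco's medium + 10% fetal calf serum and grown 1 day at 37 °C, 5% CO2. Compound was then added in growth medium. Cells were detached with 0.125% trypsin/0.02% EDTA for 15 min at 37 °C, dispersed by pipetting, stained with Trypan blue and counted by hemocytometer. ED50 came from dose-response curves of at least two independent experiments.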

[15] = system: Vero; assay: In vitro percent inhibition of replication of vero cells at 100 uM concentration; format: functional; conditions: Chlorocebus sabaeus; outline: as §3
[16] = system: Vero; assay: In vitro percent inhibition of replication of vero cells at 25 uM concentration; format: functional; conditions: Chlorocebus sabaeus; outline: as §3
[17] = system: Vero; assay: In vitro percent inhibition of replication of vero cells at 5 uM concentration; format: functional; conditions: Chlorocebus sabaeus; outline: as §3
[18] = system: Vero; assay: In vitro percent inhibition of replication of vero cells at 50 uM concentration; format: functional; conditions: Chlorocebus sabaeus; outline: as §3
[19] = Therapeutic index was determined as the ratio fo ED50(vero)/ ED50(HSV-1); conditions: monkey, Vero cells
Outline: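 Ratio of ED50 for uninfected Vero cell replication (cell counts after compound exposure) to ED50 for HSV-1 yield in Vero cells (plaque titration after 40 h infection at MOI 10). Both ED50 values were estimated from dose-response curves of at least two independent experiments.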

[20] = system: Human alphaherpesvirus 1; assay: In vitro percent inhibition of replication of HSV-1 cells at 10 uM concentration; format: functional; conditions: Human alphaherpesvirus 1, HSV-1; outline: as §1
[21] = system: Human alphaherpesvirus 1; assay: In vitro percent inhibition of replication of HSV-1 cells at 5 uM concentration; format: functional; conditions: Human alphaherpesvirus 1, HSV-1; outline: as §1
[22] = system: Human alphaherpesvirus 1; assay: In vitro percent inhibition of replication of HSV-1 cells at 1.25 uM concentration; format: functional; conditions: Human alphaherpesvirus 1, HSV-1; outline: as §1
[23] = system: Human alphaherpesvirus 1; assay: In vitro percent inhibition of replication of HSV-1 cells at 12.5 uM concentration; format: functional; conditions: Human alphaherpesvirus 1, HSV-1; outline: as §1
[24] = system: L1210; assay: In vitro percent inhibition of replication of L1210 cells at 12.5 uM concentration; format: functional; conditions: Mus musculus; outline: as §2
[25] = In vitro percent inhibition of replication of S-180 cells at 12.5 uM concentration; format: functional; conditions: Mus musculus; outline: as §2
[26] = system: Human alphaherpesvirus 1; assay: In vitro percent inhibition of replication of HSV-1 cells at 50 uM concentration; format: functional; conditions: Human alphaherpesvirus 1, HSV-1; outline: as §1
[27] = system: L1210; assay: In vitro percent inhibition of replication of L1210 cells at 200 uM concentration; format: functional; conditions: Mus musculus; outline: as §2
[28] = system: L1210; assay: In vitro percent inhibition of replication of L1210 cells at 400 uM concentration; format: functional; conditions: Mus musculus; outline: as §2
[29] = In vitro percent inhibition of replication of S-180 cells at 200 uM concentration; format: functional; conditions: Mus musculus; outline: as §2
[30] = system: Vero; assay: In vitro percent inhibition of replication of vero cells at 200 uM concentration; format: functional; conditions: Chlorocebus sabaeus; outline: as §3
[31] = system: Vero; assay: In vitro percent inhibition of replication of vero cells at 400 uM concentration; format: functional; conditions: Chlorocebus sabaeus; outline: as §3
[32] = system: Vero; assay: In vitro percent inhibition of replication of vero cells at 1 uM concentration; format: functional; conditions: Chlorocebus sabaeus; outline: as §3
[33] = system: Vero; assay: In vitro percent inhibition of replication of vero cells at 10 uM concentration; format: functional; conditions: Chlorocebus sabaeus; outline: as §3
[34] = In vitro percent inhibition of replication of S-180 cells at 0.1 uM concentration; format: functional; conditions: Mus musculus; outline: as §2

In the case of `O=c1[nH]c(=O)n(C2C[C@@H](O)[C@@H](CO)O2)cc1C(F)(F)C(F)(F)F` (stereo partly drawn), the inhibition at 100 µM [1] is reported as 15%, the EC50 [2] is reported as > 400 µM and the inhibition at 100 µM [3] is reported as 17%. The inhibition at 100 µM [4] was 28%.
With `CC(=O)OC[C@H]1OC(n2cc(C(F)(F)F)c(=O)[nH]c2=O)[C@H](OC(C)=O)[C@H]1OC(C)=O` (stereo partly drawn) the inhibition at 20 µM [5] was 92%, the inhibition at 40 µM [6] was 97% and the inhibition at 80 µM [7] was 98%. It also gave an EC50 [2] of 7 µM, an EC50 [8] of 45 µM and an inhibition at 100 µM [3] of 95%. The inhibition at 25 µM [9] was 13%, the inhibition at 50 µM [10] was 58% and the EC50 [11] was 25 µM. The inhibition at 100 µM [4] was 95%, the inhibition at 25 µM [12] was 47% and the inhibition at 50 µM [13] was 60%. The EC50 [14] was 45 µM, the inhibition at 100 µM [15] was 100% and the inhibition at 25 µM [16] was 8%. For the same compound, the inhibition at 5 µM [17] was 0%, the inhibition at 50 µM [18] was 57% and the selectivity ratio [19] was 6.4. The inhibition at 10 µM [20] was 61% and the inhibition at 5 µM [21] was 17%.
`CC(=O)OC[C@H]1OC(n2cc(C(F)(F)C(F)(F)F)c(=O)[nH]c2=O)C[C@H]1OC(C)=O` (stereo partly drawn) gave an inhibition at 1.25 µM [22] of 26%, an inhibition at 12.5 µM [23] of 51% and an EC50 [2] of 12.5 µM. It also gave an inhibition at 12.5 µM [24] of 14% and an inhibition at 12.5 µM [25] of 37%.
Work on `O=c1[nH]c(=O)n(C2O[C@H](CO)[C@@H](O)[C@@H]2O)cc1C(F)(F)F` (stereo partly drawn) yielded an inhibition at 100 µM [1] of 99%, an inhibition at 50 µM [26] of 88% and an EC50 [2] of 5 µM. For the same compound, the EC50 [8] was 70 µM, the inhibition at 100 µM [3] was 66% and the inhibition at 200 µM [27] was 84%. The inhibition at 25 µM [9] was 19%, the inhibition at 400 µM [28] was 87% and the inhibition at 50 µM [10] was 33%. The EC50 [11] was 65 µM, the inhibition at 100 µM [4] was 59% and the inhibition at 200 µM [29] was 71%. For the same compound, the inhibition at 25 µM [12] was 41%, the inhibition at 50 µM [13] was 46% and the EC50 [14] was 320 µM. For the same compound, the inhibition at 100 µM [15] was 4%, the inhibition at 200 µM [30] was 14% and the inhibition at 400 µM [31] was 66%. The inhibition at 50 µM [18] was 0%, the selectivity ratio [19] was 64 and the inhibition at 10 µM [20] was 74%.
`O=c1[nH]c(=O)n([C@H]2C[C@H](O)[C@@H](CO)O2)cc1C(F)(F)F` [TRIFLURIDINE] showed an inhibition at 1 µM [32] of 63%, an inhibition at 10 µM [33] of 100% and an inhibition at 0.1 µM [34] of 100%.
